For assay [1], the system named is MC3T3-E1. Put plainly: Reversal of induction in nuclear translocation of ERalpha in mouse MC3T3-E1 cells at 1 uM in presence of PP2. The assay is classed as functional, cell-based. The method in brief:
(§1)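 Src phosphorylation, ERα nuclear translocation and BMP-2 protein analysed by Western blot with ECL detection. Three independent experiments.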

Assay [2] relates to Osteoblast. The assay can be described thus: Effect on insulin-like growth factor 1 gene expression in rat primary osteoblast cells assessed as expression ratio of treated to untreated control by microarray analysis. It counts as functional. The method in brief:
(§2)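 Resveratrol-treated and vehicle-treated primary osteoblasts were profiled on a mouse osteogenesis-focused cDNA array (GEArray Q series) built to track gene expression during osteogenic differentiation. Each gene's signal in treated cells was expressed as a ratio to untreated control.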

The target in assay [3] is T1, Estrogen receptor (Mus musculus) (UniProt P19785).
T1 sequence (whole entry): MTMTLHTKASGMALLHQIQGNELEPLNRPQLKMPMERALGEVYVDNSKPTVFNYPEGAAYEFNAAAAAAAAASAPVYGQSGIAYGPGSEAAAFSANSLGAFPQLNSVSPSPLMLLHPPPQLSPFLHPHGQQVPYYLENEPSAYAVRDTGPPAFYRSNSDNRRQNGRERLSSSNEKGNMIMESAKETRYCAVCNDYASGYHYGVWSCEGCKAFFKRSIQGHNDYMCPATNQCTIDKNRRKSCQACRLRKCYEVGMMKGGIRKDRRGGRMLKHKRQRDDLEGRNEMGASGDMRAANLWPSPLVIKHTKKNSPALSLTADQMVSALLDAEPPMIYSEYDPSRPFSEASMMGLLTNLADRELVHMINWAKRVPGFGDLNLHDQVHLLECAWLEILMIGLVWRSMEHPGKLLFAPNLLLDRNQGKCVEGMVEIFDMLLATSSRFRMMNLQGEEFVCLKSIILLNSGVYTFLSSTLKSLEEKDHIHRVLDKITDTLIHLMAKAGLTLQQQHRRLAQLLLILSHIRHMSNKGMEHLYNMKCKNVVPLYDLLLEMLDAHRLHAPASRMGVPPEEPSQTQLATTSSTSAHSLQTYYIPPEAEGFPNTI
Put plainly: Reversal of increase in DNA-binding activity of ERalpha in nuclear extracts of mouse MC3T3-E1 cells by electrophoretic mobility shift assays in presence of ICI-182780. The assay is classed as cell-based. The gist of the method:
(§3)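 Nuclear extracts of MC3T3-E1 cells. ER-binding probe [α-32P]dCTP end-labeled, 20-min binding at room temperature, 5-fold unlabeled competitor where used. Complexes resolved on 5% nondenaturing PAGE in Tris-borate-EDTA pH 8.3, then autoradiography.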
A general note: Mobility shift assays separate free from complexed probe on a gel.

Assay [4] concerns MC3T3-E1. Put plainly: Reversal of induction in ER.DNA complex in mouse MC3T3-E1 cells at 1 uM by RT-PCR in presence of ICI-182780. It counts as functional, cell-based. The gist of the method: (§4)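 BMP-2 promoter quantified by real-time PCR (45 cycles, 61 °C anneal), reported as IP-to-input Ct ratio. DN-Src by 3 μg vector, PP2 at 10 μM; ICI182780 and tamoxifen at indicated concentrations.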

The target in assay [5] is Forkhead box protein O3 (Homo sapiens) (UniProt O43524). Put plainly: Induction of FOXO3a activity in human MDA-MB-231 cells. It counts as cell-based.
Chain of Forkhead box protein O3 (Homo sapiens) (O43524 whole entry): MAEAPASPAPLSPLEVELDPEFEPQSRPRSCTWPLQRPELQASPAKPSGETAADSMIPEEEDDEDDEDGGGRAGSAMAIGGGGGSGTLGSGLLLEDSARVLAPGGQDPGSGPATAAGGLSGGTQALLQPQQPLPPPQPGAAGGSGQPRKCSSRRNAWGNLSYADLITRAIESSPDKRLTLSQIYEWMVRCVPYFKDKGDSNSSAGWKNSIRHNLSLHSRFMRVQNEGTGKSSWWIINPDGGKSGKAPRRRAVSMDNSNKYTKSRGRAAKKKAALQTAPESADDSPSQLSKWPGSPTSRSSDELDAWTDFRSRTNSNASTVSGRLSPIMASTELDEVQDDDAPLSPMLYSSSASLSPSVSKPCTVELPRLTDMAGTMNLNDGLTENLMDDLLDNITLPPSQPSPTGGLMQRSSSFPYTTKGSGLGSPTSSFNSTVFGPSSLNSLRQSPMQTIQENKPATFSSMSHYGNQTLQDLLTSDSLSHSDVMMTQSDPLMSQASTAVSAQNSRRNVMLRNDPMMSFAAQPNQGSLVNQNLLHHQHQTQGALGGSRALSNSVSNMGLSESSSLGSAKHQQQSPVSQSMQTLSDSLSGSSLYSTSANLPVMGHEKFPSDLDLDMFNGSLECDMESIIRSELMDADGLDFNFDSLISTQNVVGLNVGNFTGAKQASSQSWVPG
The nature of assay [6]: Reversal of increase in BMP2 expression in mouse MC3T3-E1 cells expressing small interfering RNA for FOXA1 protein at 1 uM by Western blot. The assay is classed as functional, cell-based. (Immunoblotting shows a protein as a band on a membrane.)
For assay [7], the target named is T1, Estrogen receptor (Mus musculus). The assay can be described thus: Reversal of increase in DNA-binding activity of ERalpha in nuclear extracts of mouse MC3T3-E1 cells by electrophoretic mobility shift assays in presence of short interfering ER alpha-RNA. It counts as cell-based. The gist of the method:
as §3

In assay [8] the target is Alkaline phosphatase (Rattus norvegicus) (UniProt Q9JKS8). Put plainly: Increase in ALP activity in rat primary osteoblast cells at 0.1 to 10 uM after 7 days. The assay is classed as cell-based.
Chain of Alkaline phosphatase (Rattus norvegicus) (Q9JKS8 as listed by the source): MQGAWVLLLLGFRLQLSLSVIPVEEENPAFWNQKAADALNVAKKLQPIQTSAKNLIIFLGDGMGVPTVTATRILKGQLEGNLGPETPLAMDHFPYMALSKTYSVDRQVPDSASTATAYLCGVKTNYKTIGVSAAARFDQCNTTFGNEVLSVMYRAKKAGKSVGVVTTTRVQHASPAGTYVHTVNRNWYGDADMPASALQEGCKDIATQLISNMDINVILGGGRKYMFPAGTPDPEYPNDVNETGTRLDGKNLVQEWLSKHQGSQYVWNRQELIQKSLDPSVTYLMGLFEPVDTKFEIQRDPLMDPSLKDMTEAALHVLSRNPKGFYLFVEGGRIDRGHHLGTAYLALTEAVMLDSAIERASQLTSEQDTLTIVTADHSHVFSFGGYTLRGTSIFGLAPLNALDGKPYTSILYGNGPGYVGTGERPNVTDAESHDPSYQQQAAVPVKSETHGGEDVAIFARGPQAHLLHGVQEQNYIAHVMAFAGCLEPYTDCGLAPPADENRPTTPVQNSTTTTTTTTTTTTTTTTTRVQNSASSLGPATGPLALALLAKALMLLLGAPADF
Assay [9] concerns Osteoblast. The assay can be described thus: Effect on procollagen 18alpha 1 gene expression in rat primary osteoblast cells assessed as expression ratio of treated to untreated control by microarray analysis. It counts as functional. The method in brief:
as §2

The target in assay [10] is Proto-oncogene tyrosine-protein kinase Src (Mus musculus) (UniProt P05480). Put plainly: Reversal of increase in Src kinase phosphorylation in mouse MC3T3-E1 cells transfected with dominant-negative mutant Src expression vector at 1 uM. It counts as cell-based. The method in brief: as §1
Chain of Proto-oncogene tyrosine-protein kinase Src (Mus musculus) (P05480 2-535 limits assumed): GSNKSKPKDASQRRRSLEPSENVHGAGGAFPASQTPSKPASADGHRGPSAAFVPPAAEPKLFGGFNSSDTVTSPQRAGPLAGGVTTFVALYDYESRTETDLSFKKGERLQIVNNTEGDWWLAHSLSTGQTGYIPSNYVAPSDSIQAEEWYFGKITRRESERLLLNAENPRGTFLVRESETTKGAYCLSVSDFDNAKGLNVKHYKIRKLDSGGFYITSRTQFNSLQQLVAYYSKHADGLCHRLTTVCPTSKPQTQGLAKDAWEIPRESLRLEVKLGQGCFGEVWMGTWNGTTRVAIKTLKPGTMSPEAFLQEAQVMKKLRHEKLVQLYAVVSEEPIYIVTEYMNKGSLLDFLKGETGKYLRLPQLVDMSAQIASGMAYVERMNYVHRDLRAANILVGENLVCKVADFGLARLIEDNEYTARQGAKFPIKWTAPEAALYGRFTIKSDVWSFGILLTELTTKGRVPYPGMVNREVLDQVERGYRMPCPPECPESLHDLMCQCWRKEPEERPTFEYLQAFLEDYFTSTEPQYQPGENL
Assay [11] concerns Osteoblast. Put plainly: Effect on matrix metalloprotease 9 gene expression in rat primary osteoblast cells assessed as expression ratio of treated to untreated control by microarray analysis. The assay is classed as functional. The method in brief: as §2
The subject of assay [12] is Osteoblast. The assay can be described thus: Effect on procollagen 9 alpha 1 gene expression in rat primary osteoblast cells assessed as expression ratio of treated to untreated control by microarray analysis. The assay is classed as functional. The gist of the method: as §2
For assay [13], the target named is Proto-oncogene tyrosine-protein kinase Src (Mus musculus) (UniProt P05480). Put plainly: Reversal of increase in Src kinase phosphorylation in mouse MC3T3-E1 cells at 1 uM in presence of PP2. The assay is classed as cell-based. The gist of the method: as §1
In assay [14] the test system is Rattus norvegicus. The assay can be described thus: Increase in serum BMP2 levels in orally dosed ovariectomized Wistar rat after 10 weeks by ELISA relative to sham operated control. It counts as functional, organism-based. The gist of the method: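 Ovariectomized rats given indicated doses or estrogen by oral feeding; serum BMP-2 by ELISA 10 weeks after surgery; compared with sham-operated group; n = 8/group, means ± S.D.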
In general terms: In an ELISA, binding on a coated surface is turned into a signal by an enzyme label.

The subject of assay [15] is Osteoblast. Put plainly: Inhibition of antiapoptotic activity in rat primary osteoblast cells at 1 uM after 48 hrs in presence of BMP2-specific neutralizing antibody. The assay is classed as functional, cell-based.
Assay [16] has as its system Rattus norvegicus. Put plainly: Increase in bone mineral density in ovariectomized Wistar rat dosed orally after 10 weeks. The assay is classed as functional, organism-based. The gist of the method: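 Female Wistar rats sham-operated or ovariectomized, fed compound orally every 2 days at indicated doses; femur/tibia BMD by DEXA under ketamine (87 mg/kg)/xylazine (13 mg/kg) anesthesia and serum ALP measured 10 weeks after surgery; n = 8/group, means ± S.D.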

Assay [17] in a line: Reversal of increase in pBMP2 expression in mouse MC3T3-E1 cells at 1 uM by luciferase method in presence of PP2. The assay is classed as functional, cell-based. The gist of the method:
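BMP-2 promoter activity measured by dual-luciferase assay and expressed relative to the untreated vector control.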

Assay [18] relates to MC3T3-E1. Put plainly: Increase in osteocalcin mRNA levels in mouse MC3T3-E1 cells at 1 uM after 72 hrs by RT-PCR. It counts as functional, cell-based. The method in brief: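 Cells treated with 1 μm for 72 h; osteocalcin and osteopontin mRNA by RT-PCR, 30 cycles (95/52/72 °C, 1 min each), ethidium bromide–stained agarose gels; repeated at least twice from at least two cDNA preparations.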

In assay [19] the test system is Osteoblast. The assay can be described thus: Effect on secreted acidic cysteine rich glycoprotein gene expression in rat primary osteoblast cells assessed as expression ratio of treated to untreated control by microarray analysis. The assay is classed as functional. The method in brief:
as §2

Assay [20] relates to Osteoblast. Put plainly: Effect on epidermal growth factor gene expression in rat primary osteoblast cells assessed as expression ratio of treated to untreated control by microarray analysis. The assay is classed as functional.
For assay [21], the system named is MC3T3-E1. The assay can be described thus: Reversal of increase in ER.DNA complex in mouse MC3T3-E1 cells transfected with dominant-negative mutant Src expression vector at 1 uM by RT-PCR. The assay is classed as functional, cell-based. The method in brief:
as §4

Assay [22] is described as follows: Reversal of increase in BMP2 expression in mouse MC3T3-E1 cells expressing pBMP2/mERE mutant at 1 uM after 4 hrs by luciferase method. The assay is classed as functional, cell-based.
Assay [23] relates to Osteoblast. The assay can be described thus: Inhibition of etoposide-induced apoptosis in rat primary osteoblast cells after 24 hrs by flow cytometry. It counts as functional, cell-based. The method in brief:
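Cells washed in PBS, held 30 min in 0.5% Triton X-100/PBS/0.05% RNase A, then propidium iodide (50 μg/ml) added and kept on ice 15–30 min. Apoptosis is the hypodiploid fraction below the G0/G1 peak, by flow cytometry. Run in triplicate and repeated on three occasions.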

SMILES strings stand for the structures. Activity calls are given as the source filed them. The rule behind the calls is not given here.

For `Oc1ccc(/C=C/c2cc(O)cc(O)c2)cc1` [RESVERATROL], the outcome (in the assay on MC3T3-E1 [1]; in assay [3]; in [5]; in assay [6]; in assay [7]; in assay [8]) was Active. Besides, the outcome (in assay [10]; in [13]; with Rattus norvegicus [14]; in the assay on Osteoblast [15]; in [17]; in the assay on MC3T3-E1 [18]) was Active. The outcome in the assay on MC3T3-E1 [21] and in the assay on Osteoblast [23] was Active. For the same molecule, the Ratio in the assay on Osteoblast [2] came to 4.54; in the assay with Osteoblast [9], 3.16; with Osteoblast [11] it was 0.43; in the assay with Osteoblast [12], 3.99; in the assay on Osteoblast [19] it was 1.6; in the assay with Osteoblast [20] it was 0.55. Moreover, the Activity entry in the assay on MC3T3-E1 [4] is “Dose-dependent effect”; with Rattus norvegicus [16], “Dose-dependent effect”; in assay [22] it was 80%.

(Values after ChEMBL document CHEMBL1156469 (2007).)
